ChEMBL document CHEMBL1145479, “Tigecycline Efflux as a Mechanism for Nonsusceptibility in Acinetobacter baumannii” (2007)
Converted amounts (≈) assume the structure as drawn.

Assays:
Acinetobacter baumannii [1] = experiment: Antimicrobial activity against Acinetobacter baumannii A24C after 4 days by broth microdilution method; type: functional; settings: 96 h
Acinetobacter baumannii [2] = experiment: Antimicrobial activity against Acinetobacter baumannii A24D after 4 days by broth microdilution method; type: functional; settings: 96 h
Acinetobacter baumannii [3] = experiment: Antimicrobial activity against Acinetobacter baumannii A24 in presence of efflux pump inhibitor phenyl-arginine-beta-naphthylamide by broth microdilution method; type: functional
Acinetobacter baumannii [4] = experiment: Antimicrobial activity against Acinetobacter baumannii A24A after 4 days by broth microdilution method; type: functional; settings: 96 h
Acinetobacter baumannii [5] = experiment: Antimicrobial activity against Acinetobacter baumannii A24B after 4 days by broth microdilution method; type: functional; settings: 96 h
Acinetobacter baumannii [6] = experiment: Antimicrobial activity against Acinetobacter baumannii B46 in presence of efflux pump inhibitor phenyl-arginine-beta-naphthylamide by broth microdilution method; type: functional
Acinetobacter baumannii [7] = experiment: Antimicrobial activity against Acinetobacter baumannii C75 in presence of efflux pump inhibitor phenyl-arginine-beta-naphthylamide by broth microdilution method; type: functional
Acinetobacter baumannii [8] = experiment: Antimicrobial activity against Acinetobacter baumannii A24D after 4 days in presence of efflux pump inhibitor phenyl-arginine-beta-naphthylamide by broth microdilution method; type: functional; settings: 96 h
Acinetobacter baumannii [9] = experiment: Antimicrobial activity against Acinetobacter baumannii B46 by broth microdilution method; type: functional
Acinetobacter baumannii [10] = experiment: Antimicrobial activity against Acinetobacter baumannii D54 by broth microdilution method; type: functional
Acinetobacter baumannii [11] = experiment: Antimicrobial activity against Acinetobacter baumannii C75 by broth microdilution method; type: functional
Acinetobacter baumannii [12] = experiment: Antimicrobial activity against Acinetobacter baumannii A24 by broth microdilution method; type: functional
Acinetobacter baumannii [13] = experiment: Antimicrobial activity against Acinetobacter baumannii A24 in presence of efflux pump inhibitor phenyl-arginine-beta-naphthylamide by agar dilution method; type: functional
Acinetobacter baumannii [14] = experiment: Antimicrobial activity against Acinetobacter baumannii A24B after 4 days by agar dilution method; type: functional; settings: 96 h
In short: (§1)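 Fresh cultures were passaged overnight on tigecycline-containing Mueller-Hinton II agar, boiled before inoculation to prevent tigecycline oxidative degradation. […] Inoculum was 0.5 McFarland. Tigecycline MICs were recorded daily by agar dilution.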

Acinetobacter baumannii [15] = experiment: Antimicrobial activity against Acinetobacter baumannii B46 by agar dilution method; type: functional
In short: (§2)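 Tigecycline MIC first estimated by Etest, then confirmed by agar dilution on Mueller-Hinton II agar. Strains were grown in LB broth.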

Acinetobacter baumannii [16] = experiment: Antimicrobial activity against Acinetobacter baumannii C75 by agar dilution method; type: functional; in short: as §2
Acinetobacter baumannii [17] = experiment: Antimicrobial activity against Acinetobacter baumannii A24 by agar dilution method; type: functional; in short: as §2
Acinetobacter baumannii [18] = experiment: Inhibition of AdeABC efflux pump protein in Acinetobacter baumannii A24 assessed as ethidium bromide accumulation at 100 uM; design: scale not given: the % may be the effect or the level left
In short: (§3)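 Overnight cells pelleted and resuspended to A600 0.2 in sodium phosphate buffer pH 7.0, with ethidium bromide at 2 μg/ml final. Incubated 420 s, then CCCP (protonophore) added at 100 μM final for a further 180 s. Fluorescence read at ex 530/em 600 nm, cell-only background subtracted, and expressed as percent increase in accumulation after CCCP.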

Acinetobacter baumannii [19] = experiment: Inhibition of AdeABC efflux pump protein in Acinetobacter baumannii A24D assessed as ethidium bromide accumulation at 100 uM; design: scale not given: the % may be the effect or the level left
In short: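 Overnight cells were pelleted and resuspended to A600 0.2 in sodium phosphate buffer, pH 7.0. Ethidium bromide was added at 2 μg/ml final and incubated 420 s. CCCP was then added at 100 μM final for a further 180 s. Fluorescence was read at ex 530 / em 600 nm, with cell-only background subtracted. The value is the percent increase in accumulation after CCCP.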

Acinetobacter baumannii [20] = experiment: Antimicrobial activity against Acinetobacter baumannii A24C after 4 days by agar dilution method; type: functional; settings: 96 h; in short: as §1
Acinetobacter baumannii [21] = experiment: Antimicrobial activity against Acinetobacter baumannii D54 by agar dilution method; type: functional
In short: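 Tigecycline MIC screened by Etest and confirmed by agar dilution on Mueller-Hinton II agar; strains cultivated in LB broth.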

Acinetobacter baumannii [22] = experiment: Antimicrobial activity against Acinetobacter baumannii B46 in presence of efflux pump inhibitor phenyl-arginine-beta-naphthylamide by agar dilution method; type: functional
Acinetobacter baumannii [23] = experiment: Antimicrobial activity against Acinetobacter baumannii A24A after 4 days by agar dilution method; type: functional; settings: 96 h; in short: as §1
Acinetobacter baumannii [24] = experiment: Inhibition of AdeABC efflux pump protein in Acinetobacter baumannii D54 assessed as ethidium bromide accumulation at 100 uM; design: scale not given: the % may be the effect or the level left; in short: as §3
Acinetobacter baumannii [25] = experiment: Antimicrobial activity against Acinetobacter baumannii A24D after 4 days by agar dilution method; type: functional; settings: 96 h; in short: as §1
Acinetobacter baumannii [26] = experiment: Inhibition of AdeABC efflux pump protein in Acinetobacter baumannii B46 assessed as ethidium bromide accumulation at 100 uM; design: scale not given: the % may be the effect or the level left; in short: as §3
Acinetobacter baumannii [27] = experiment: Antimicrobial activity against Acinetobacter baumannii C75 in presence of efflux pump inhibitor phenyl-arginine-beta-naphthylamide by agar dilution method; type: functional
Acinetobacter baumannii [28] = experiment: Antimicrobial activity against Acinetobacter baumannii A24D after 4 days in presence of efflux pump inhibitor phenyl-arginine-beta-naphthylamide by agar dilution method; type: functional; settings: 96 h
In short: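 Tigecycline MIC determined by agar dilution on Mueller-Hinton agar containing PABN, for bacteria from the final day of growth. PABN was dissolved in water as a 25 mg/ml stock and added to agar cooled to 50°C.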

Acinetobacter baumannii [29] = experiment: Inhibition of AdeABC multidrug efflux pump in Acinetobacter baumannii C75 assessed as ethidium bromide accumulation at 100 uM; design: scale not given: the % may be the effect or the level left; in short: as §3

Structure (SMILES) | MIC (Acinetobacter baumannii [1]) [µg/mL] | MIC (Acinetobacter baumannii [2]) [µg/mL] | MIC (Acinetobacter baumannii [3]) [µg/mL] | MIC (Acinetobacter baumannii [4]) [µg/mL] | MIC (Acinetobacter baumannii [5]) [µg/mL] | MIC (Acinetobacter baumannii [6]) [µg/mL] | MIC (Acinetobacter baumannii [7]) [µg/mL] | MIC (Acinetobacter baumannii [8]) [µg/mL] | MIC (Acinetobacter baumannii [9]) [µg/mL] | MIC (Acinetobacter baumannii [10]) [µg/mL] | MIC (Acinetobacter baumannii [11]) [µg/mL] | MIC (Acinetobacter baumannii [12]) [µg/mL] | other results
CO/N=C(\C(=O)N[C@@H]1C(=O)N2C(C(=O)[O-])=C(C[N+]3(C)CCCC3)CS[C@H]12)c1csc(N)n1 [CEFEPIME] | 16 (≈ 33.3 µM) | 16 (≈ 33.3 µM) | 3 | 12 (≈ 25 µM) | 12 (≈ 25 µM) | 128 | 16 | 1 | > 256 | 1.5 (≈ 3.12 µM) | > 256 |  | 
CC(C)(O/N=C(\C(=O)N[C@@H]1C(=O)N2C(C(=O)[O-])=C(C[n+]3ccccc3)CS[C@H]12)c1csc(N)n1)C(=O)O [CEFTAZIDIME] | > 256 | > 256 | 96 | > 256 | > 256 | 8 | 8 | 32 | 96 (≈ 176 µM) | 4 (≈ 7.32 µM) | 192 (≈ 351 µM) | > 256 | 
O=C(N[C@H](CO)[C@H](O)c1ccc([N+](=O)[O-])cc1)C(Cl)Cl [CHLORAMPHENICOL] | 96 (≈ 297 µM) | 16 (≈ 49.5 µM) | 12 | 96 (≈ 297 µM) | 96 (≈ 297 µM) | 8 | 8 | 4 | 32 (≈ 99 µM) | 0.25 (≈ 0.774 µM) | 32 (≈ 99 µM) | 16 (≈ 49.5 µM) | 
O=C(O)c1cn(C2CC2)c2cc(N3CCNCC3)c(F)cc2c1=O [CIPROFLOXACIN] | 256 (≈ 773 µM) | 512 (≈ 1550 µM) | 128 | 256 (≈ 773 µM) | 256 (≈ 773 µM) | 128 | 256 | 128 | 128 (≈ 386 µM) | 0.25 (≈ 0.754 µM) | 512 (≈ 1550 µM) | 256 (≈ 773 µM) | 
C[C@@H](O)[C@H]1C(=O)N2C(C(=O)O)=C(SCCNC=N)C[C@H]12 [IMIPENEM ANHYDROUS] | 0.19 (≈ 0.635 µM) | 0.5 (≈ 1.67 µM) | 0.032 | 0.125 (≈ 0.418 µM) | 0.125 (≈ 0.418 µM) | 0.25 | 0.125 | 0.064 | 1.5 (≈ 5.01 µM) | 0.125 (≈ 0.418 µM) | 1.5 (≈ 5.01 µM) | 0.38 (≈ 1.27 µM) | 
C[C@@H](O)[C@H]1C(=O)N2C(C(=O)O)=C(S[C@@H]3CN[C@H](C(=O)N(C)C)C3)[C@H](C)[C@H]12 [MEROPENEM] | 0.75 (≈ 1.96 µM) | 2 (≈ 5.22 µM) | 0.094 | 0.75 (≈ 1.96 µM) | 0.75 (≈ 1.96 µM) | 0.25 | 0.125 | 0.094 | 4 (≈ 10.4 µM) | 0.25 (≈ 0.652 µM) | 4 (≈ 10.4 µM) | 1 (≈ 2.61 µM) | 
CN(C)c1ccc(O)c2c1C[C@H]1C[C@H]3[C@H](N(C)C)C(O)=C(C(N)=O)C(=O)[C@@]3(O)C(O)=C1C2=O [MINOCYCLINE] | 16 (≈ 35 µM) | 32 (≈ 69.9 µM) | 2 | 12 (≈ 26.2 µM) | 16 (≈ 35 µM) | 0.25 | 1 | 8 | 0.25 (≈ 0.546 µM) | 0.125 (≈ 0.273 µM) | 2 (≈ 4.37 µM) | 32 (≈ 69.9 µM) | 
CCN1CCN(C(=O)N[C@@H](C(=O)N[C@@H]2C(=O)N3[C@@H]2SC(C)(C)[C@@H]3C(=O)O)c2ccccc2)C(=O)C1=O [PIPERACILLIN] | 16 (≈ 30.9 µM) | 24 (≈ 46.4 µM) | 3 | 12 (≈ 23.2 µM) | 12 (≈ 23.2 µM) |  | 8 | 1 | 256 (≈ 495 µM) | 16 (≈ 30.9 µM) | 48 (≈ 92.7 µM) | 16 (≈ 30.9 µM) | 
CN(C)c1cc(NC(=O)CNC(C)(C)C)c(O)c2c1C[C@H]1C[C@H]3[C@H](N(C)C)C(O)=C(C(N)=O)C(=O)[C@@]3(O)C(O)=C1C2=O [TIGECYCLINE] |  |  |  |  |  |  |  |  |  |  |  |  | MIC (Acinetobacter baumannii [13]): 2 µg/mL; MIC (Acinetobacter baumannii [14]): 2 µg/mL (≈ 3.41 µM); MIC (Acinetobacter baumannii [15]): 4 µg/mL (≈ 6.83 µM); MIC (Acinetobacter baumannii [16]): 16 µg/mL (≈ 27.3 µM); MIC (Acinetobacter baumannii [17]): 2 µg/mL (≈ 3.41 µM); Activity (Acinetobacter baumannii [18]): 52%; Activity (Acinetobacter baumannii [19]): 114%; MIC (Acinetobacter baumannii [20]): 6 µg/mL (≈ 10.2 µM); MIC (Acinetobacter baumannii [21]): 0.125 µg/mL (≈ 0.213 µM); MIC (Acinetobacter baumannii [22]): 1 µg/mL; MIC (Acinetobacter baumannii [23]): 2 µg/mL (≈ 3.41 µM); Activity (Acinetobacter baumannii [24]): 31%; MIC (Acinetobacter baumannii [25]): 24 µg/mL (≈ 41 µM); Activity (Acinetobacter baumannii [26]): 115%; MIC (Acinetobacter baumannii [27]): 4 µg/mL; MIC (Acinetobacter baumannii [28]): 2 µg/mL; Activity (Acinetobacter baumannii [29]): 206%
NC[C@H]1O[C@H](O[C@H]2[C@H](O)[C@@H](O[C@H]3O[C@H](CO)[C@@H](O)[C@H](N)[C@H]3O)[C@H](N)C[C@@H]2N)[C@H](N)C[C@@H]1O [TOBRAMYCIN] | 6 (≈ 12.8 µM) | 16 (≈ 34.2 µM) | 3 | 3 (≈ 6.42 µM) | 4 (≈ 8.56 µM) | 16 | 6 | 8 | 24 (≈ 51.3 µM) | 0.75 (≈ 1.6 µM) | 16 (≈ 34.2 µM) | 4 (≈ 8.56 µM) | 
